According to ChEMBL document CHEMBL1143679, “Anti-inflammatory thiazine alkaloids isolated from the New Zealand ascidian Aplidium sp.: inhibitors of the neutrophil respiratory burst in a model of gouty arthritis” (J Nat Prod, 2007):
Activity calls are given as the source filed them.

Assays:
[1] = tested on: Mus musculus; experiment: Inhibition of superoxide production in peritoneal neutrophils of C57BL/6 gouty mouse at 25.6 umol/kg, po after 4 hrs relative to monosodium urate; type: functional; conditions: C57BL/6, po
Method in brief: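 Male C57BL/6 mice, 8–12 weeks, received MSU crystals (3 mg in 500 µL PBS pH 7.4) ip, with oral gavage of compound (25.6 µmol/kg) at the same time. PBS-gavaged controls; colchicine given sc at 5 µmol/kg. After 4 h, peritoneal lavage with heparinized PBS. Cells adjusted to 1 × 10⁶ neutrophils/mL; PMA-triggered WST-1 reduction measured per million neutrophils, relative to MSU-only mice.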

[2] = tested on: Mus musculus; experiment: Inhibition of urate-induced neutrophil recruitment into peritoneal cavity in mouse at 25 umol/kg; type: functional
Method in brief: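 In the ip MSU (3 mg) mouse model with oral gavage dosing, peritoneal lavage was taken at 4 h. Total cells were counted. A cytocentrifuged aliquot was stained with Diff-Quick, and the neutrophil percentage was scored microscopically by standard histological criteria.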

[3] = Inhibition of superoxide production by xanthine/xanthine oxidase method; type: functional
Method in brief: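 Cell-free enzyme assay. Graded compound dilutions were prepared in 0.1 M Tris pH 7.4, 0.2 mM EDTA, 1% v/v DMSO. Final WST-1 0.35 mM, xanthine 2.38 mM and xanthine oxidase 15 mU/mL. Absorbance at 450 nm was read in real time for 20 min at 37 °C. The rate was compared with buffer controls, and the 50% inhibitory concentration was reported.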

[4] = tested on: HL-60; experiment: Antiproliferative activity against human HL60 cells after 48 hrs by MTT assay; conditions: HL-60, 48 h
[5] = tested on: Neutrophil; experiment: Inhibition of PMA-stimulated superoxide production in human neutrophils; type: functional, cell-based
Method in brief: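 Neutrophils in HBSS, 1 × 10⁶ cells/well, preincubated 30 min with graded compound concentrations (HBSS, 1% v/v DMSO). WST-1 added (final 0.35 mM), then PMA (final 0.295 µM). Dye reduction read in real time at 450 nm for 20 min at 37 °C. Rate compared with buffer-treated cells; AI50 is the concentration giving 50% inhibition.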

Row | SMILES | IC50 [3] | IC50 [4] | IC50 [5] | inhibition in vivo at 25.6 µmol/kg [1] | Activity [2] | inhibition in vivo at 25 µmol/kg [2]
1 | COC(=O)c1ccc2cccc(O)c2n1 | – | 96.9 µM | 277 µM | – | – | –
2 | CN(Cc1cnc2nc(N)nc(N)c2n1)c1ccc(C(=O)N[C@@H](CCC(=O)O)C(=O)O)cc1 [METHOTREXATE] | – | 0.00692 µM | – | – | – | –
3 | Oc1ncnc2[nH]ncc12 [ALLOPURINOL] | 42.2 µM | – | – | – | – | –

More lines, main results first:

Row | IC50 [3] | IC50 [4] | IC50 [5] | SMILES | inhibition in vivo at 25.6 µmol/kg [1] | Activity [2] | inhibition in vivo at 25 µmol/kg [2]
4 | 17.9 µM | 16.7 µM | 0.44 µM | O=C(O)c1ccc2c(n1)C(=O)C1=C(NC=CS1(=O)=O)C2=O [ASCIDIATHIAZONE B] | 59% | inactive | –
5 | – | 4.11 µM | 1.75 µM | COC(=O)c1ccc2c(n1)C(=O)C=CC2=O | – | – | –
6 | 18.2 µM | – | – | COC(=O)c1ccc2c(n1)C(=O)C1=C(C2=O)S(=O)(=O)CCN1 [ASCIDIATHIAZONE A METHYL ESTER] | 84% | – | 60%
7 | 55.9 µM | – | – | O=C(O)c1ccc2c(n1)C(=O)C1=C(C2=O)S(=O)(=O)CCN1 [ACIDIATHIAZONE A] | 23% | inactive | –
